{"data": "Results gathered from unrelated publications", "effect on": "cell growth or viability", "note": "Protocols differ between the studies behind these lines."}
{"Compound": "CCOP(=S)(OCC)Oc1nc(Cl)c(Cl)cc1Cl", "cell line": "ReNcell VM", "assay": "imaging", "conditions": "24 h", "quantity": "IC50", "value": "~11.6 µM"}
{"Compound": "CC(C)C[C@H](NC(=O)OCc1ccccc1)C(=O)N[C@@H](CC(C)C)C(=O)N[C@@H](CC(C)C)C(=O)C(=O)Nc1cccc2ncccc12", "cell line": "RPMI-8226", "assay": "MTS", "conditions": "72 h", "quantity": "IC50", "value": "0.134 µM"}
{"Compound": "O=C(O)CCCc1ccc(N(CCCl)CCCl)cc1", "cell line": "OVCAR-3", "assay": "CCK-8", "conditions": "48 h", "quantity": "IC50", "value": "29.4 µM"}
{"Compound": "C[C@H]1CN(c2ccncc2NC(=O)c2ccc(F)c(-c3c(F)cccc3F)n2)C[C@@H](N)[C@@H]1O", "cell line": "RPMI-8226", "assay": "thymidine uptake", "quantity": "GI50", "value": "0.156 µM"}
{"Compound": "Cc1cc(N(CCOS(C)(=O)=O)CCOS(C)(=O)=O)ccc1C=O", "cell line": "ACHN", "quantity": "IC50", "value": "0.263 µg/mL"}
{"Compound": "CC(C)C[C@H](NC(=O)OCc1ccccc1)C(=O)N[C@@H](Cc1ccccc1)C(=O)N[C@@H](CC(C)C)C(=O)C(=O)Nc1ccccc1", "cell line": "RPMI-8226", "assay": "MTS", "conditions": "72 h", "quantity": "IC50", "value": "0.843 µM"}
{"Compound": "CCCCC/C=C\\C/C=C\\C/C=C\\C/C=C\\CCCC(=O)NCCO", "cell line": "ReNcell VM", "assay": "imaging", "conditions": "24 h", "quantity": "IC50", "value": "~11.4 µM"}
{"Compound": "COc1cc2c3c(n(CCCNCCO)c(=O)c2cc1OC)-c1cc2c(cc1C3=O)OCO2", "cell line": "OVCAR-3", "quantity": "GI50", "value": "0.5 µM"}
